Laboratory results taken from ChEMBL document CHEMBL1141177, “The novel L- and D-amino acid derivatives of hydroxyurea and hydantoins: synthesis, X-ray crystal structure study, and cytostatic and antiviral activity evaluations” (J Med Chem, 2005).
In brackets after ≈: the same amount, converted by molar mass.

Assays:
MCF7 = test: Inhibition of breast carcinoma cell line (MCF-7) growth; format: functional, cell-based; conditions: Homo sapiens
How it was run: (§1)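 Monolayers in DMEM with 10% FBS, 2 mM L-glutamine, penicillin/streptomycin, 37 °C, 5% CO2. Cells seeded on day 0, then compounds added in 5- and 10-fold dilutions (10^-8–10^-4 M) for 72 h. MTT read-out at 570 nm. Percent growth calculated relative to time-zero and untreated OD. Quadruplicates in three experiments; IC50 by linear interpolation, highest concentration reported as ">" when not reached.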

L1210 = test: Inhibition of murine leukemia cells (L1210) growth; format: functional, cell-based; conditions: Mus musculus
HEL [1] = test: Minimum cytotoxic concentration of compound that causes alteration of cell morphology in human embryonic lung cells; format: functional
How it was run: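 Human embryonic lung (HEL) cells were examined microscopically. MCC is the minimum concentration that causes a detectable alteration of cell morphology.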

WI-38 = test: Inhibition of normal human fibroblast cell line (WI 38) growth; format: functional, cell-based; how it was run: as §1
MIA PaCa-2 = test: Inhibition of pancreatic carcinoma cell line (MiaPaCa-2) growth; format: functional, cell-based; conditions: Homo sapiens; how it was run: as §1
[2] = Effective concentration required to reduce plaque formation by AD-169 strain of CMV virus in Human embryonic lung cells; format: functional, cell-based
How it was run: (§2)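 Plaque reduction assay in human embryonic lung (HEL) cell cultures, virus input 100 plaque forming units. Viruses: CMV strains AD-169 and Davis, VZV TK+ strain OKA and TK− strain 07/1. EC50 is the concentration that reduces virus plaque formation by 50%.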

HEp-2 = test: Inhibition of laryngeal carcinoma cell line (Hep-2) growth; format: functional, cell-based; conditions: Homo sapiens; how it was run: as §1
MOLT-4 = test: Inhibition of human T-lymphocyte cell line (Molt4/C8) growth; format: functional, cell-based
[3] = Effective concentration required to reduce plaque formation by Davis strain of CMV virus in Human embryonic lung cells; format: functional, cell-based; how it was run: as §2
HEL [4] = test: Cytotoxic concentration to reduce the 50% cell growth of human embryonic lung cells; format: functional
SW-620 = test: Inhibition of colon carcinoma cell line (SW 620) growth; format: functional, cell-based; conditions: Homo sapiens; how it was run: as §1
Human alphaherpesvirus 3 [5] = test: Effective concentration of compound required to reduce plaque formation by OKA strain of thymidine kinase positive VZ virus TK+ in human embryonic lung cells; format: functional, organism-based; conditions: Human alphaherpesvirus 3, lung
Human alphaherpesvirus 3 [6] = test: Reduction of plaque formation by VZV07/1 strain of thymidine kinase(TK-) deficient VZ virus in human embryonic lung cells; format: functional, organism-based; conditions: Human alphaherpesvirus 3, lung
HeLa = test: Inhibition of cervical carcinoma cell line (HeLa) growth; format: functional, cell-based; conditions: Homo sapiens; how it was run: as §1
[7] = Homo sapiens, HEL, read-out: CC50

Row | SMILES | IC50 (MCF7) [µM] | IC50 (L1210) [µM] | MCC (HEL [1]) [µg/mL] | IC50 (WI-38) [µM] | IC50 (MIA PaCa-2) [µM] | EC50 [2] [µg/mL] | IC50 (HEp-2) [µM] | IC50 (MOLT-4) [µM] | EC50 [3] [µg/mL] | CC50 (HEL [4]; [7]) [µg/mL] | IC50 (SW-620) [µM] | EC50 (Human alphaherpesvirus 3 [5]) [µg/mL] | EC50 (Human alphaherpesvirus 3 [6]) [µg/mL] | IC50 (HeLa) [µM] | CC50 (HEL [4]) [µg/mL]
1 | O=C(NC1CCCCC1)C(NC(=O)n1nnc2ccccc21)c1ccccc1 (stereo unspecified) | 57.6 | 95 | ≥ 16 | > 100 | ≥ 100 | > 3.2 | 69.7 | 92 | > 16 | 15 (≈ 39.7 µM) | > 100 | > 0.64 | > 3.2 | 67 | 
2 | CCC(C)C1NC(=O)N(C2CCCCC2)C1=O (stereo unspecified) |  |  |  |  |  |  |  | > 200 |  |  |  |  |  |  | 
3 | CC(C)C(NC(=O)n1nnc2ccccc21)C(=O)NC1CCCC1 (stereo unspecified) | 79.3 | > 200 | > 200 | ≥ 100 | > 100 | > 200 | 60.3 | > 200 | > 200 |  | > 200 | > 80 | > 200 | 96.4 | 
4 | O=C(NC(c1ccccc1)c1ccccc1)C(Cc1ccccc1)NC(=O)n1nnc2ccccc21 (stereo unspecified) | 16.3 | 17 | 80 | 14.3 | 23.9 | > 16 | 40.5 | 15 |  | 17.3 (≈ 36.4 µM) | 37.6 | > 0.13 | > 0.13 | 30.2 | 
5 | O=C(NC(c1ccccc1)c1ccccc1)C(NC(=O)n1nnc2ccccc21)c1ccccc1 (stereo unspecified) | 34.2 | 114 | 80 | 100 | 42.5 | > 16 | 59.1 | 89 | > 16 | 38.3 (≈ 83 µM) | 51.7 | > 3.2 | > 3.2 | 33.3 | 
6 | O=C(NO)NC(Cc1ccccc1)C(=O)N1CCCC1 (stereo unspecified) | > 100 | > 200 |  | ≥ 100 | > 100 |  | ≥ 100 | 192 |  |  | > 100 |  |  | > 100 | 
7 | CCC(C)C(NC(=O)n1nnc2ccccc21)C(=O)NC(c1ccccc1)c1ccccc1 (stereo unspecified) |  |  |  |  |  |  |  | 79 |  |  |  |  |  |  | 
8 | O=C(NCc1ccccc1)C(Cc1ccccc1)NC(=O)n1nnc2ccccc21 (stereo unspecified) |  |  |  |  |  |  |  | 145 |  |  |  |  |  |  | 
9 | O=C(NC1CCCCC1)C(Cc1ccccc1)NC(=O)n1nnc2ccccc21 (stereo unspecified) | 20.7 | 126 | 80 | 63.2 | ≥ 100 | > 16 | 64.5 | 116 | > 16 | 33 (≈ 84.3 µM) | 110 |  |  | 34.3 | 
10 | O=C(NO)NC(Cc1ccccc1)C(=O)NC1CCCCC1 (stereo unspecified) | ≥ 100 | 18 |  | > 100 | 30.6 |  | 94.2 | 19 |  |  | 100 |  |  | 58 | 
11 | CCC(C)C(NC(=O)NO)C(=O)NC1CCCC1 (stereo unspecified) |  |  |  |  |  |  |  | > 100 |  |  |  |  |  |  | 
12 | CCC(C)C1NC(=O)N(Cc2ccccc2)C1=O (stereo unspecified) |  |  |  |  |  |  |  | > 200 |  |  |  |  |  |  | 
13 | O=C(C(Cc1ccccc1)NC(=O)n1nnc2ccccc21)N1CCCC1 (stereo unspecified) | ≥ 100 | 133 | > 200 | > 100 | > 100 | > 200 | ≥ 100 | 123 | > 200 | 148 (≈ 406 µM) | > 100 | 117 (≈ 322 µM) | 106 (≈ 292 µM) | > 100 | 
14 | CC(C)C1NC(=O)N(C2CCCCC2)C1=O (stereo unspecified) | > 100 | > 200 | ≥ 100 | > 100 | > 100 | 45 (≈ 201 µM) | 100 | > 200 | 41 (≈ 183 µM) | > 50 | > 100 | 45 (≈ 201 µM) | 29 (≈ 129 µM) | > 100 | 
15 | CCC(C)C(NC(=O)NO)C(=O)NCc1ccccc1 (stereo unspecified) |  |  |  |  |  |  |  | 126 |  |  |  |  |  |  | 
16 | O=C(NO)NC(C(=O)N1CCCCC1)c1ccccc1 (stereo unspecified) | > 100 | 80 |  | 6.7 | > 100 |  | > 100 | 125 |  |  | > 100 |  |  | > 100 | 
17 | CCC(C)C1NC(=O)N(C2CCCC2)C1=O (stereo unspecified) |  |  |  |  |  |  |  | > 200 |  |  |  |  |  |  | 
18 | CCC(C)C(NC(=O)NO)C(=O)NC1CCCCC1 (stereo unspecified) | > 100 | 89 |  | > 100 | > 100 |  | > 100 | 150 |  |  | > 100 |  |  | > 100 | 
19 | Nc1nc2c(ncn2COCCO)c(=O)[nH]1 [ACYCLOVIR] |  |  | > 400 |  |  |  |  |  |  | 200 (≈ 888 µM) |  |  |  |  | 200 (≈ 888 µM)
